Values belong to the substance of their own block, whether it stands above or below them. Where no end group is shown, it is not given here. The star is where a group is joined. αGalNAc = CC(=O)N[C@@H]1[C@@H](O)[C@@H](O)[C@@H](CO)O[C@@H]1*
How the values were obtained:
Assay in all cases: Enzyme kinetics, UDP-[3H]-GalNAc transfer to
Assay type in all cases: biochemical
human GalNAc-T4 = conditions: peptide as acceptor substrate; Supplementary Fig. 16a
human GalNAc-T12 = conditions: peptide as acceptor substrate; Supplementary Fig. 16a
Outline: (§1)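 Radiochemical transfer assay with 0.02–0.03 µM purified enzyme, 0.02–0.7 mM acceptor and 0.2 mM UDP-[3H]-GalNAc in 100 mM sodium cacodylate pH 6.5, 1 mM β-mercaptoethanol and 10 mM MnCl2 at 37 °C. T6 and T12 were HEK293F-expressed and His-Trap purified. Reactions were EDTA-quenched and product separated by Sephadex G10. Initial rates (<30% donor used) were normalised to a fresh-enzyme reference glycopeptide. Runs used 5–7 concentrations, 2–5 repeats, and Michaelis–Menten (± substrate-inhibition) fits.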

human GalNAc-T6 = target: T1, human GalNAc-T6 (Homo sapiens, UniProt Q8NCL4); conditions: peptide as acceptor substrate
T1 sequence (Q8NCL4 1-622): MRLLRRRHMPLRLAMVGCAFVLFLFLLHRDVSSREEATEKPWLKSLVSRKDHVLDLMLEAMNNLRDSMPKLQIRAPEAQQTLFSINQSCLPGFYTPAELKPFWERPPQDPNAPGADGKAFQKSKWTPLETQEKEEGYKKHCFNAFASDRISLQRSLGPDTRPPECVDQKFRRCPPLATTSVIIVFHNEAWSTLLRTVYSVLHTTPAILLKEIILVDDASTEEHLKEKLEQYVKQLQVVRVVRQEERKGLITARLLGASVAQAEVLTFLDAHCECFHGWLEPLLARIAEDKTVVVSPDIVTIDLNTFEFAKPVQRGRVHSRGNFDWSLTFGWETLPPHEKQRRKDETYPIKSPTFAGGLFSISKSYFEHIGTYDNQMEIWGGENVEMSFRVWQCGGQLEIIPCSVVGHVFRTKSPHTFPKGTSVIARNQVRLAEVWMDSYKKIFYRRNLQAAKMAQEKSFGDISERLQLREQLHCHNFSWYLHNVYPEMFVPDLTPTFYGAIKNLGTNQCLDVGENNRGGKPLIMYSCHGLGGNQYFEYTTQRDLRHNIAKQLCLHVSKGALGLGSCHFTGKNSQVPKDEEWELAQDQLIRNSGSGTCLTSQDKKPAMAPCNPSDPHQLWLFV
Outline: as §1

human GalNAc-T3 = target: T2, human GalNAc-T3 (Homo sapiens, UniProt Q14435); conditions: naked peptides as acceptor substrates
T2 sequence (Q14435 92-633): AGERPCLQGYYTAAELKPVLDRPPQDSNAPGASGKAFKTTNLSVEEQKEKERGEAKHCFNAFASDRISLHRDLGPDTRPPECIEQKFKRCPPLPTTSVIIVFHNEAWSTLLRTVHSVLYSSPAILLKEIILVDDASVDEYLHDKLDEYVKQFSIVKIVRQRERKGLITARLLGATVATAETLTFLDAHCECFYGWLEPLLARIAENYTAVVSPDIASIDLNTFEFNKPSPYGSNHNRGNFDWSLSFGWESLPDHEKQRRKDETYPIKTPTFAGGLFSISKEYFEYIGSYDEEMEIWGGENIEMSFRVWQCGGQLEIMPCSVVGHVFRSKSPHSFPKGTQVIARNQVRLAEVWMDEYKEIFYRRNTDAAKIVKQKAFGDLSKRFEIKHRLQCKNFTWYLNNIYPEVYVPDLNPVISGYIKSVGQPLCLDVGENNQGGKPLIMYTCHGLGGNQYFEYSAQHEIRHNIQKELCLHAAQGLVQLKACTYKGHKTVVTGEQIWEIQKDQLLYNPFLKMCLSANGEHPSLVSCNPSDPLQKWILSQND
Outline: as §1

- activity of GalNAc-T4 against the peptide (human GalNAc-T4): very low
- activity of GalNAc-T12 against the peptide (human GalNAc-T12): very low
Substance: FGF23b: shorter FGF23 model peptide substrate (A171–T178)

Substance: FGF23c: FGF23 model glycopeptide substrate (T*171–T178, T* = Thr-O-GalNAc) (T(αGalNAc)PIPRRHT-NH2; UniProt Q9GZV9 171-178, looked up, fragment)
- Km of GalNAc-T6 compared to GalNAc-T3 (human GalNAc-T6): slightly better Km
- Kcat of GalNAc-T6 relative to that of GalNAc-T3 (human GalNAc-T6; Supplementary Fig. 16b): ~ 3.5 fold

- activity among the OP1 to OP10 peptide series (human GalNAc-T3): the most active of the series
Substance: GAYAVTPGPAG [OP1]
